# In PubChem BioAssay AID1656 (Sanford-Burnham Center for Chemical Genomics, 2009):
# Out of some 240,000 compounds screened, about 950 (0.4%) were called active.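 How the source made its calls: active means lipid droplet intensity inhibited by at least 50%, with more than 500 cells counted; inconclusive means wells with under 300 cells, treated as cytotoxic; inactive means the rest.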 Many of the other results were omitted from the sample, so actives are more common in it than they were.
# Test: inhibitors of hepatocyte lipid droplet formation, primary screen, imaging, high-throughput imaging, BODIPY stain (AID 1656);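 on cell count: cells counted across two imaged fields per well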
# Conditions: AML12 mouse hepatocytes, oleate lipid droplets, at 6.5 µM; cell count: measured here: cell count, cytotoxicity flag; inhibition: stronger effect = higher value
# Method in brief: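 Material: mouse AML12 hepatocyte cell line, fixed after treatment; Timing: compound with oleate, overnight; Technique: high-content imaging of BODIPY-stained droplets and DAPI nuclei; Probe or stimulus: oleate, 100 µM final; Dosing: compound at 6.5 µM only.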
SMILES,cell count [cells],inhibition
N#C/C(=C\c1ccccc1C(F)(F)F)C(=O)Nc1ccccc1F,614,1.8% (inactive)
COc1cccc(OCC(O)CNC(=O)c2oc3c(C)c(C)ccc3c2C)c1 (centres undefined),871,-0.2% (inactive)
Cn1c(=O)[nH]c(=O)c2c1nc(N1CCN(C(c3ccccc3)c3ccccc3)CC1)n2CCO,768,60.3% (active)
Cc1cccnc1CC(C)NC(=O)c1cc(COc2cncc(Cl)c2)on1 (centres undefined),704,3.6% (inactive)
COc1cccc(C(=O)N/N=C(\C)c2cccc(NC(=O)c3ccc(F)cc3)c2)c1OC,678,-6.8% (inactive)
CCOc1ccc(CCNC(=O)CSc2cc(=O)n(C)c3ccc(Cl)cc23)cc1OCC,659,93.9% (active)
COc1ccc(OC)c(-c2csc(-c3cccs3)n2)c1,816,69.1% (active)
O=C(c1ccccc1)N1N=C(c2ccccc2O)CC1c1ccc(Br)cc1 (centres undefined),868,1.5% (inactive)
COc1ccc(CCNC(=O)COC(=O)/C=C/c2cccs2)cc1OC,727,2.8% (inactive)
Cc1cccc2c1cnn2C(=O)CCC(=O)NC1CCCCC1,740,-7.9% (inactive)
COc1cc(/C=N/NC(=O)Nc2ccccc2)ccc1OCCOc1ccccc1C,674,94.6% (active)
C=CCSc1nnc(N2C(=O)C(O)=C(C(=O)c3ccco3)C2c2ccc(F)cc2)s1 (centres undefined),710,-21.4% (inactive)
CC1CCN(CCCn2c(SCC(=O)NC3CCCC3)nc3ccccc3c2=O)CC1,704,-17.3% (inactive)
CC(C)CCn1c(=O)c2c(nc3n2CCCN3Cc2ccccc2)n(C)c1=O,827,-12.4% (inactive)
CCCCN1C(=O)/C(=C2/C=CC=CN2C)SC1=S,765,-17.5% (inactive)
COc1ccc(-c2nonc2NC(=O)c2oc3ccc(F)cc3c2C)cc1OC,738,39.5% (inactive)
CNC[C@H](CC1CCCCC1)NC[C@H](NCCC1CCCC1)[C@H](C)O,688,1.2% (inactive)
N#C/C(=C\C1=C(N2CCOCC2)C(=C\c2ccccc2)/CC1)C(=O)Nc1ccccc1F,430,56.4% (active)
CC(=O)c1cccc(NC(=O)CN2C(=O)c3cccnc3Oc3ccc(Cl)cc32)c1,693,-16.7% (inactive)
CSc1ccccc1C(=O)NCc1ccccc1,673,4% (inactive)
CCOC(=O)N1CCN(C(=O)c2ccc3c(=O)n(CCc4ccc(OC)c(OC)c4)c(=O)[nH]c3c2)CC1,684,16.5% (inactive)
CC1CCN(C(=S)NC(=O)c2ccccc2Br)CC1,661,-5.4% (inactive)
CCOCCCN(C)C1CCN(C(=O)c2oc3ccccc3c2NC(=O)COc2cccc(C)c2)CC1,640,-24.8% (inactive)
COC(=O)C1=CN(c2ccc(F)c(F)c2)C=C(C(=O)OC)C1c1ccc([N+](=O)[O-])cc1,825,-1.4% (inactive)
COc1cccc(CNC(=O)Cn2c(=O)oc3cc(S(=O)(=O)N4CCCCC4)ccc32)c1,692,25.1% (inactive)
Cc1ccc(Nc2ccc(C(N)=O)cc2[N+](=O)[O-])cc1,630,-6.1% (inactive)

SMILES,cell count [cells],inhibition
N#C/C(=C/c1ccc(N2CCOCC2)o1)C(=O)N1CCOCC1,636,-9.6% (inactive)
Cc1cc(Nc2ccc(N3CCOCC3)cc2)c2cccc(C)c2n1,761,11.3% (inactive)
Cn1c(=O)cc(SCC(=O)N2CCCC2)c2cc(Cl)ccc21,775,9% (inactive)
CCOc1ccc(CCNC(=O)C2=C(C)C(=O)OC23CCC(C)CC3)cc1OCC (centres undefined),788,17.6% (inactive)
C(=N\N1CCN(c2ccccn2)CC1)/C1=C(N2CCOCC2)C(=C/c2ccccc2)/CC1,680,-4.6% (inactive)
Cc1c(C=O)c2ccccc2n1CCOc1ccccc1,839,-1% (inactive)
COc1cc(/C=C/C(=O)N2CCc3ccccc3C2)cc(OC)c1OC,825,0% (inactive)
COc1cccc(N2CCN(c3ccc4nnc(CCC(=O)N5CCN(C)CC5)n4n3)CC2)c1,633,-28.1% (inactive)
CCOc1ccc(NC(=O)CCCCCN2C(=O)[C@@H]3Cc4ccccc4CN3C2=O)cc1,676,11.7% (inactive)
Cc1nc(SCC(=O)Nc2cc(C)on2)c2c3c(sc2n1)CCCC3,678,5.3% (inactive)
CCOc1ccc(CCNC(=O)Nc2ccccc2)cc1OCC,809,118% (active)
COc1ccc(CCNC(=O)CS(=O)(=O)Cc2nc(-c3ccc(C)cc3)oc2C)cc1OC,750,11.2% (inactive)
CCC(C(=O)NC1CCCCC1)N(C(=O)c1snc(C(N)=O)c1N)c1ccc(OC)cc1OC (centres undefined),820,-0.1% (inactive)
CCCNC(=O)CCc1c(C)nc2c(c(C)nn2-c2ccc(C)cc2)c1C,848,10.2% (inactive)
O=C(NCC(=O)N1CCN(c2ccccc2O)CC1)c1ccc2ccccc2c1,679,-1.6% (inactive)
COc1cc(SC)ccc1C(=O)N(Cc1ccccc1)c1ccccc1,608,-8.6% (inactive)
CC1(C)CC(=O)C(N=Nc2c(F)cccc2F)=C(O)C1,713,8.6% (inactive)
CCOc1ccc(-n2c(SCC(=O)OC)nc3sc4c(c3c2=O)CCN(C)C4)cc1,796,4.9% (inactive)
Cc1cc(-n2nc(C)cc2C)n2nc(C)c(-c3ccccc3)c2n1,801,10% (inactive)
CCN(C(=O)COc1ccc(C(=O)c2ccccc2)cc1)c1ccccc1,592,-18.3% (inactive)
COC(=O)c1ccc(COc2ccc(/C=C/C(=O)c3ccc(OC)c(CSCC(=O)O)c3)cc2OC)cc1,891,-2% (inactive)
CCOc1ccccc1-c1cc(C(=O)N/N=C(\C)c2cccnc2)c2ccccc2n1,660,-32% (inactive)
COc1ccc(CCNC(=O)C(=O)NCC2OCCN2S(=O)(=O)c2cccs2)cc1OC (centres undefined),689,-12.1% (inactive)
CC(NC(=O)CNC(=O)Cc1cccc2ccccc12)c1ccc(S(N)(=O)=O)cc1 (centres undefined),734,13.3% (inactive)
CC(C)(COC(=O)Nc1ccccc1)COC(=O)Nc1ccccc1,842,2% (inactive)
COc1cc(/C=N/NC(=O)c2ccoc2C)ccc1OCCN1CCCCC1,729,4.7% (inactive)

SMILES,cell count [cells],inhibition
COc1cc2c(cc1OC)CN(C(=O)c1cc(S(=O)(=O)N3CCCCC3)ccc1Cl)CC2,813,-18.7% (inactive)
CC(C)c1ccc(N(C(=O)c2ccco2)C(C(=O)NC2CCCC2)c2cccnc2)cc1 (centres undefined),761,-17.7% (inactive)
COc1ccccc1CNC(=O)[C@@H]1CCCN1C(=O)[C@@H]1Cc2ccccc2CN1C(=O)OC(C)(C)C,737,-4.8% (inactive)
O=C(CSc1nc2nccnc2c(=O)n1Cc1cccs1)Nc1ccccc1F,782,2.9% (inactive)
CCc1cccc(NC(=O)CCCN2C(=O)C(c3ccccc3)Oc3cccnc32)c1 (centres undefined),663,-3.4% (inactive)
CC1CC(C)CN(CCOc2cccc3ccccc23)C1 (centres undefined),797,-2.9% (inactive)
CC(C)c1ccc2oc(=O)cc(CN3CCN(Cc4ccccc4)CC3)c2c1,850,-0.8% (inactive)
COc1ccc(C)cc1Nc1n[n+](-c2ccccc2)c(-c2cccc(Cl)c2Cl)s1,778,-4.7% (inactive)
Cc1ccc(NC(=O)CN2CCc3ccccc3C2)cc1,793,7.1% (inactive)
O=C(CCCN1C(=O)/C(=C\c2ccco2)SC1=S)Nc1cccc2ccccc12,553,-6.6% (inactive)
CCn1c(SCc2cccc(C(=O)O)c2)nnc1-c1ccc(Cl)cc1,802,11.8% (inactive)
COc1ccc(CN(CC(=O)NC2CCCC2)C(=O)CCC(=O)Nc2cc(C)on2)cc1,702,-31.7% (inactive)
COc1ccc(CCNC(=O)c2ccccc2OCc2ccccc2)cc1,773,-18.7% (inactive)
COCCCNC(=O)CN1C(=O)CSc2ccc(S(=O)(=O)N3CCOCC3)cc21,798,59.7% (active)
CCC1=C(C(=O)OC)C(c2cc(OC)ccc2OC)C(C#N)=C(N)O1 (centres undefined),697,-12.3% (inactive)
CCN(CC)c1ccc(NC(=O)CCc2nnc3ccc(N4CCCCC4)nn23)c(C)c1,801,3.4% (inactive)
Cc1ccc(N2C(=O)C(NC(=O)c3c(F)cccc3F)(C(F)(F)F)C3=C2CC(C)(C)CC3=O)cc1 (centres undefined),635,63.8% (active)
COc1ccc(CCNC(=O)CCc2cn(C)c3ccccc23)c(OC)c1,811,15.9% (inactive)
CCOC(=O)CC1(NC(=O)c2cc(COc3cncc(Cl)c3)on2)CCCCC1,665,11.8% (inactive)
COc1ccc(-c2csc(NC(=O)CCCc3cccs3)n2)cc1,687,-3.2% (inactive)
CC(=O)N1c2ccc(S(=O)(=O)N3CCC(C(=O)N4CCN(c5ccccc5)CC4)CC3)cc2CC1C (centres undefined),669,-1.7% (inactive)
CCOCCCNc1nc(-c2ccccc2)nc2ccccc12,835,1.2% (inactive)
CCCCNC(=O)c1cn(CC)c2cc(N3CCN(C(=O)c4ccco4)CC3)c(F)cc2c1=O,705,-15.8% (inactive)
COc1ccc(/C=C(\NC(=O)c2ccc(OCC(C)C)cc2)C(=O)OCc2ccco2)cc1,607,74.3% (active)
CCC(C)[C@H](NC(=O)N1CCn2c1nc1ccccc12)C(=O)NCc1ccc(OC)cc1 (some centres undefined),712,28% (inactive)
